Drawing on ChEMBL document CHEMBL1129988, “4-substituted cubylcarbinylamines: a new class of mechanism-based monoamine oxidase B inactivators” (J Med Chem, 1997), this text covers Km, kcat and kcat/Km for one protein.

Substrate in data set [1]: NCC12C3C4C1C1C2C3C41C1CC1
As to the kind of experiment: (§1) Michaelis-Menten constant was determined against mitochondrial Monoamine oxidase B. The method in brief: (§2)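 K_m and k_cat against MAO B were obtained by measuring hydrogen peroxide formed over time with the amine as substrate.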

Substrate in data set [2]: NCC12C3C4C1C1C2C3C41c1ccccc1
The data set is described as §1. The method in brief: as §2

Substrate in data set [3]: NCC12C3C4C5C3C1C5C42
The description is as §1. Summed up:
as §2

B1: Amine oxidase [flavin-containing] B (Bos taurus) (protein)
chain: MSSKCDVVVVGGGISGMAAAKLLHDSGLNVIVLEARDRVGGRTYTLRNQKVKYVDLGGSYVGPTQNHILRLSKELGLETYKVNEVERLIHHTKGKSYPFRGSFPSVWNPITYLDHNNLWRTMDDMGREIPSDAPWKAPLAEQWDLMTMKELLDKICWTESSKQLAILFVNLCVTAEIHEVSALWFLWYVKQCGGTTRIFSTSNGGQERKFVGGSGQVSERIMDLLGDRVKLERPVIHIDQTGENVLVETLNHELYEAKYVISAVPPVLGMKIHFNPPLPMMRNQLITRVPLGSVIKSIVYYKEPFWRNMDYCGSMIIEGEEAPVAYALDDTKPDGSYPAIIGFILAHKARKLARLTKEERLKKLCDLYAKVLGSQEALHPVHYEEKNWCEEQYSGGCYTSYFPPGIMTQYGRVLRQPVGRIYFAGTETATHWSGYMEGAVEAGERAAREILHAMGKIPEDEIWLPEPESVDVPAKPITTTFLQRHLPSVPGLLKLIGLTTIFSATALGFLAHKRGLLVRI
Usually Km stands for the concentration of substrate that gives half-maximal velocity. Usually kcat stands for the number of substrate molecules converted per active site and unit of time at saturation. A word on the kcat/Km: it is the second-order rate constant that governs catalysis at low substrate concentration. With B1, the Km in data set [1] was found to be 1540 µM; in data set [2], 1010 µM; in data set [3] it was 140 µM. Also, the kcat amounted to 2.5 s⁻¹ in data set [1], 3.47 s⁻¹ in data set [2] and 0.0833 s⁻¹ in data set [3]. In addition, the kcat/Km came to 1670 M⁻¹ s⁻¹ in data set [1], 3500 M⁻¹ s⁻¹ in data set [2] and 600 M⁻¹ s⁻¹ in data set [3].
